This note sets out measurements from ChEMBL document CHEMBL1157337, “Interference by naturally occurring fatty acids in a noncellular enzyme-based aromatase bioassay” (J Nat Prod, 2006).

The target in test [1] is T1, Aromatase (Homo sapiens, UniProt P11511).
T1 sequence (P11511 whole entry): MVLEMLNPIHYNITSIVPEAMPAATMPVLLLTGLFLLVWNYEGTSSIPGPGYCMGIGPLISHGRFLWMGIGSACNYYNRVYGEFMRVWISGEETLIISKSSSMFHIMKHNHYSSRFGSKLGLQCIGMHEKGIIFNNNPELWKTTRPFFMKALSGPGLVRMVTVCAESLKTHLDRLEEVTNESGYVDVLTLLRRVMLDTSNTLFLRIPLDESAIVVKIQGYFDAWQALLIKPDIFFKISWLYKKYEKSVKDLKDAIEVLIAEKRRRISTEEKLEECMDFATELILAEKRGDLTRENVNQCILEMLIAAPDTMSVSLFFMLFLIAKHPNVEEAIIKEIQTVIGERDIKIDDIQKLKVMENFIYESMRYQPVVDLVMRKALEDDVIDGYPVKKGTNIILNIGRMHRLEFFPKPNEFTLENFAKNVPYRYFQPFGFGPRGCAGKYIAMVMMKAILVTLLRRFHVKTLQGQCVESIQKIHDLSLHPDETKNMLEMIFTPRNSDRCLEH
Description: Inhibition of aromatase in human placental microsomes at 20 ug/ml by radiometric method relative to control. Set-up: species or system Placenta; scale not given: the % may be the effect or the level left. Particulars: read-out: Activity. An outline of the steps: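 Human term placental microsomes (50 µg) with sample at 20 µg/mL, 100 nM [1β-3H]androstenedione, 0.1 M K phosphate pH 7.0, 5% propylene glycol, NADPH-regenerating system; 37 °C, 15 min, CHCl3 quench and extraction; aqueous 3H2O counted; triplicate.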

Test [2] deals with T1, Aromatase. The test can be described thus: Inhibition of aromatase in human placental microsomes by radiometric method. Set-up: species or system Placenta. An outline of the steps:
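Placental microsomal aromatase (50 µg), 100 nM [1β-3H]androstenedione, pH 7.0 phosphate buffer, 5% propylene glycol, NADPH-regenerating system, 37 °C for 15 min; 3H2O in the aqueous phase counted after CHCl3 extraction, boiled-enzyme background. Eight inhibitor concentrations spanning 1–100 µM; IC50 by nonlinear regression.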

Test [3] concerns the target T1, Aromatase. Description: Inhibition of aromatase in human SKBR3 cells at 100 uM relative to control. In kind it is cell-based. Set-up: scale not given: the % may be the effect or the level left. Particulars: SK-BR-3, human; read-out: Activity. An outline of the steps:
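Test agents at 100 µM on aromatase-overexpressing SK-BR-3 cells in T-25 flasks, serum-free DMEM/F12 with albumin/transferrin/insulin, triplicate, 24 h exposure (0.1% DMSO negative control, 10 nM letrozole positive control). Medium replaced with 50 nM androstenedione plus 2 µCi [1β-3H]androstenedione, 6 h; released 3H2O scintillation-counted, corrected for blanks and DNA-based cell count; percent control activity.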

The target in test [4] is T1, Aromatase. The test can be described thus: Inhibition of aromatase in human SKBR3 cells at 10 nM relative to control. In kind it is cell-based. On the set-up: scale not given: the % may be the effect or the level left. The note with it: SK-BR-3, human; read-out: Activity. An outline of the steps:
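SK-BR-3 human breast cancer cells (aromatase-overexpressing), grown subconfluent in T-25 flasks, medium switched to serum-free DMEM/F12 with albumin, transferrin, insulin; treated in triplicate 24 h (0.1% DMSO negative control). Then 50 nM androstenedione plus 2 µCi [1β-3H]androstenedione for 6 h; 3H2O counted after TCA, CHCl3 and charcoal cleanup; normalized to DNA-determined cell number, expressed as percent control activity.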

For `CCCCC/C=C\C/C=C\C/C=C\C/C=C\CCCC(=O)O` [ARACHIDONIC ACID], the activity at 20 µg/mL in test [1] is 11.5%. This compound gave a concentration for half-maximal inhibition (IC50) in test [2] of 28.2 µM. The activity at 100 µM in test [3] was 147%.

Consider `CC/C=C\C/C=C\C/C=C\C/C=C\C/C=C\C/C=C\CCC(=O)O` [DOCONEXENT], for which the activity at 20 µg/mL in test [1] is 12.4%. This compound also yielded an IC50 in test [2] of 33.2 µM. Also, the activity at 100 µM in test [3] is 98.2%.

For the compound `CC/C=C\C/C=C\C/C=C\C/C=C\C/C=C\CCCCCC(=O)O` [DOCOSAPENTAENOIC ACID], the activity at 20 µg/mL in test [1] came out at 15.7%. The compound also gave an IC50 in test [2] of 16.8 µM. Also, in test [3], the activity at 100 µM turned out to be 94.4%.

Consider `CC/C=C\C/C=C\C/C=C\C/C=C\C/C=C\CCCC(=O)O` [ICOSAPENT], for which, in test [1], the activity at 20 µg/mL was 30.2%. The same compound showed an IC50 in test [2] of 53.2 µM. Also, in test [3], the activity at 100 µM was 138%.

As to `N#Cc1ccc(C(c2ccc(C#N)cc2)n2cncn2)cc1` [LETROZOLE], the activity at 0.01 µM in test [4] worked out at 3.9%.

As for `CCCCC/C=C\C/C=C\CCCCCCCC(=O)O` [LINOLEIC ACID], in test [1], the activity at 20 µg/mL is 22.5%. Moreover, inhibition in test [2] was half-maximal at 48 µM (IC50). In addition, the activity at 100 µM in test [3] is 148%.

With `CC/C=C\C/C=C\C/C=C\CCCCCCCC(=O)O` [LINOLENIC ACID], in test [1], the activity at 20 µg/mL was found to be 49.5%. The IC50 in test [2] stood at 44.2 µM. Also, the activity at 100 µM in test [3] is 92.8%.

In the case of `CCCCCCCCCCCCCC(=O)O` [MYRISTIC ACID], the activity at 20 µg/mL in test [1] was determined as 66.7%.

As to `CCCCCCCC/C=C\CCCCCCCC(=O)O` [OLEIC ACID], the activity at 20 µg/mL in test [1] turned out to be 19.5%. This compound also came in with an IC50 in test [2] of 32.7 µM. Further, the activity at 100 µM in test [3] was 99.3%.

For `CCCCCCCCCCCCCCCC(=O)O` [PALMITIC ACID], in test [1], the activity at 20 µg/mL is 83.2%.

For `CCCCCCCCCCCCCCC(=O)O` [PENTADECANOIC ACID], in test [1], the activity at 20 µg/mL turned out to be 76.2%.

In the case of `CCCCCCCCCCCCCCCCCC(=O)O` [STEARIC ACID], the activity at 20 µg/mL in test [1] came out at 89.4%.
